# Compounds with a hit are over-represented: about 4.7% of the library has one in this group of screens.
# aSyn 5UTR inh = MLPCN primary screen, SNCA 5' untranslated region | alpha-synuclein 5'UTR reporter, inhibitor activity | inhibition, % (tested at 7.5 µM) | hit rate 0.82% among 300,000; in the data active = inhibition above about 60%;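 note: H4 neuroglioblastoma cells stably carrying SNCA 5'UTR luciferase fusion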
# IMP-1 inh = IMP-1 metallo-beta-lactamase inhibitors, primary screen, biochemical, epi-absorbance readout, Pseudomonas aeruginosa enzyme; purified IMP-1, nitrocefin hydrolysis, epi-absorbance fluorescence; hit rate 0.45% among 290,000; inhibition, % at 5.6 µM;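 active = inhibition above the mean plus 3 SD of all compounds in the same screening run, cut at about 4.5% in these data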
#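 Material – recombinant IMP-1 enzyme, purified · Amount – IMP-1 0.2 nM before substrate addition · Medium – HEPES buffer pH 7.1 with ZnSO4 and Brij 35 · Timing – 25 °C, 15 min preincubation, 25 min reaction · Measured by – plate fluorescence quenching by hydrolysis product, ex 480/em 530 nm · Read-out – percent enzyme inhibition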
# Mdm2 MdmX PPI = inhibitors of human Mdm2-MdmX association, primary screen, cell-based, luminescence, split luciferase, SaOS-2, uHTS; Protein Mdm4 (Homo sapiens) + E3 ubiquitin-protein ligase Mdm2 (Homo sapiens), …; AID 485346, 2010; inhibition, % at 8 µM; hit rate 3% among 330,000; SaOS-2 split-luciferase Mdm2/MdmX complementation;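 active = inhibition of at least 50% at 8 µM in the primary screen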
# Target sequence (O15151 whole entry, looked up): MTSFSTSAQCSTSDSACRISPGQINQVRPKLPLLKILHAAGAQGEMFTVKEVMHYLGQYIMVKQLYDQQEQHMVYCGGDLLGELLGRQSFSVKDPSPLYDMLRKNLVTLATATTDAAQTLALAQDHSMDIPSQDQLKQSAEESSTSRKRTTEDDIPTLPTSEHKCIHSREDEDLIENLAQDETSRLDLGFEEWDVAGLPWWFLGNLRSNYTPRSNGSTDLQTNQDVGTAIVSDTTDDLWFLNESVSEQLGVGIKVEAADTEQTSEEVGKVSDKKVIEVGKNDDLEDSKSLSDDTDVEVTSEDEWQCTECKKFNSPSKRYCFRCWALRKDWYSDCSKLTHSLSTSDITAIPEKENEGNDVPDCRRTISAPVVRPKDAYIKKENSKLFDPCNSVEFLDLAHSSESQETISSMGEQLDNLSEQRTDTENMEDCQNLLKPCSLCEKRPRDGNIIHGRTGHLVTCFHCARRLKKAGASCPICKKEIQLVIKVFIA
# Target sequence (Q00987 whole entry, looked up): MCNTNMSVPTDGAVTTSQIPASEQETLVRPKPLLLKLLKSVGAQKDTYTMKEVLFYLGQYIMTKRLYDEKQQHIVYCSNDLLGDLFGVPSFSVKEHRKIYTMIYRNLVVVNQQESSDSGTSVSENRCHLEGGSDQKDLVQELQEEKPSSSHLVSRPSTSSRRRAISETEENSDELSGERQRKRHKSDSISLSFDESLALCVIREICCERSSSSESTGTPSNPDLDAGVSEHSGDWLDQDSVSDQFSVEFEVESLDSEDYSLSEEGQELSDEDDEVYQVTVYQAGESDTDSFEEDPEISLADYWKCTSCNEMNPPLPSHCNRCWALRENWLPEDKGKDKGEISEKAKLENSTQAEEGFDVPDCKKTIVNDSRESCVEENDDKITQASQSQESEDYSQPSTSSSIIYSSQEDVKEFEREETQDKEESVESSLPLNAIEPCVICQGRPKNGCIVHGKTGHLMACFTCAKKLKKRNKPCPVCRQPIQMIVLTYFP
# VIM-2 inh = VIM-2 metallo-beta-lactamase inhibitors, primary screen, biochemical, epi-absorbance readout, Pseudomonas aeruginosa enzyme. AID 1527, 2009. purified VIM-2, nitrocefin hydrolysis, epi-absorbance fluorescence. hit rate 0.89% among 290,000. inhibition, % at 5.6 µM;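 active = inhibition above the mean of all tested compounds plus 3 SD, cutoff set per screening run, cut at about 7.5% in these data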;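 note: red hydrolysis product quenches plate fluorescence so inhibitors raise well fluorescence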
# 697 NFkB inh = inhibitors of PMA/ionomycin-induced NF-kB reporter, 697 cells, primary screen, B-cell NF-kB inhibitor project, cell-based, luminescence, uHTS; 697 B-cell NF-kB luciferase reporter, 16 h; inhibition, % at 4 µM; hit rate 0.33% among 330,000; AID 435022, 2010; in the data active = inhibition above about 35%
# Jurkat NFkB inh = inhibitors of induced NF-kB luciferase reporter, primary screen, TCR NF-kB activation inhibitor project, cell-based, luminescence, uHTS; Jurkat, PMA/ionomycin-induced NF-kB luciferase reporter; hit rate 0.53% among 330,000; inhibition, % at 4 µM; AID 435003, 2010; in the data active = inhibition above about 50%
# Jurkat NFkB conf = PMA/ionomycin-induced NF-kB reporter inhibitors, Jurkat retest, confirmation, T-cell NF-kB inhibitor project, cell-based, luminescence, single concentration. shares compounds with Jurkat NFkB inh. Jurkat NF-kB luciferase, 16 h. inhibition, % at 4 µM. hit rate 27% among 2,700. AID 435020, 2010;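 active = inhibition reaching about 45% at 4 µM in either replicate, limit read from the data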
# 697 NFkB conf = PMA/ionomycin-induced NF-kB reporter inhibitors, 697 retest, confirmation, B-cell NF-kB inhibitor project, cell-based, luminescence, single concentration; 697 B-cell NF-kB luciferase, 16 h; inhibition, % at 4 µM; AID 449746, 2010; shares compounds with 697 NFkB inh; hit rate 35% among 2,000; in the data active = inhibition mostly above about 28%, no sharp cut-off; inactive = mostly below about 22%
# Hits are given with their value; . = inactive; ? = inconclusive; / = no result given.
SMILES,aSyn 5UTR inh,IMP-1 inh,Mdm2 MdmX PPI,VIM-2 inh,697 NFkB inh,Jurkat NFkB inh,Jurkat NFkB conf,697 NFkB conf
Cc1cc(C)cc(OCc2nnc(SCC(=O)c3ccccc3)o2)c1,.,.,.,.,46,.,/,45
CC(C)C(=O)N[C@@H]1c2ccccc2CC[C@@H]1O,/,/,.,/,.,/,/,/
Cc1ccc(C(=O)N/N=C/c2ccc([N+](=O)[O-])s2)cc1,108,.,.,.,38,64,48,.
O=C(NCCC1CCCCN1S(=O)(=O)c1ccc(Cl)cc1)C(=O)NCc1cccnc1 (configuration not stated),.,/,.,/,.,.,/,/
CC(=Nc1ccc(C)cc1)c1sc2ccccc2c1O,.,.,.,.,.,.,.,.
O=C(O)/C=C/c1ccc2ccccc2n1,.,.,.,.,.,.,/,/
COCCCN1CN(S(=O)(=O)c2cccs2)c2nc3ccccc3nc21,.,.,.,.,.,.,/,/
CCCC[n+]1ccn(-c2nc3ccccc3nc2[N-]S(=O)(=O)c2ccc(Br)cc2)c1,.,.,.,.,37,.,/,.
CCc1ccccc1Nc1nc(N)nc(COC(=O)C2CCN(C(=O)c3ccc(F)cc3)CC2)n1,/,/,.,/,.,.,/,/
COC(=O)Cn1c(=NC(=O)C2COc3ccccc3O2)sc2cc(S(N)(=O)=O)ccc21 (configuration not stated),.,.,.,.,.,.,/,/
Cc1ccc(S(=O)(=O)N2CCOCC2)cc1C(=O)NC1=NCCS1,/,/,.,/,.,.,/,/
Cn1c(=O)c2[nH]c(CN3CCN(Cc4ccccc4)CC3)nc2n(C)c1=O,.,.,.,.,.,.,/,/
CCN(Cc1ccccc1)c1ccc(/C=C(\C#N)c2ccccn2)cc1,.,.,.,.,.,.,.,.
COc1cc(/C=N/NC(=S)Nc2cccc(C(=O)O)c2)ccc1O,70,.,.,.,38,54,50,38
CCC/C(O)=C1\C(=O)CC(C)(C)CC1=Nc1ccc(OC)cc1OC,.,.,.,.,.,62,.,/
O=C(CCc1nnc(C2CCCCC2)o1)N1CCC(Oc2cccnc2)CC1,.,.,.,.,.,.,/,/
Cc1cccc(/C=N/NC(=O)c2ccc3c(c2)OCCO3)c1O,.,.,.,.,.,.,/,.
Cc1sc2ncnc(NCc3ccco3)c2c1C,.,.,.,.,.,.,/,/
Cc1cccc(C(=O)n2c(=S)nc3ccccn32)c1,.,.,.,.,.,.,/,.
CCOC(=O)c1sc(NC(=O)Nc2ccccc2Cl)cc1C,.,.,.,.,.,.,.,.
Cc1ccc(C(=O)NCC(=O)N/N=C/c2cccs2)cc1[N+](=O)[O-],.,.,.,.,.,.,/,/
C/C(=N/NC(=O)CCc1c(C)n[nH]c1C)c1cccc([N+](=O)[O-])c1,.,.,.,.,.,.,/,/
Cc1ccc(S(=O)(=O)Nc2ccccc2-c2ccccc2)cc1,?,.,.,.,.,59,50,/
Cc1occc1C(=O)N(C)Cc1nc(-c2ccccc2)no1,.,.,.,.,.,.,/,/
O=C(N/N=C/c1ccnc2ccccc12)c1ccccc1O,.,.,.,.,.,.,/,/
O=C(CCl)Nc1cccc(Oc2cnccn2)c1,.,.,.,.,.,.,/,/
CC(C)(C)C(=O)CSc1ncnc2c1cnn2-c1ccccc1,.,.,.,.,.,.,.,.
COc1ccccc1-c1nc(-c2cccc(C)c2)no1,.,.,.,.,.,.,.,.

# Compound activity: PubChem, several laboratories
